For this data set, the system named is MS2 coat protein. Nature of the data set: apparent Kd, MS2 coat protein; higher = weaker binding; RNA-MaP array; FMN 200 µM where present. The procedure, abridged: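 The apparent Kd is reported as the median of filtered per-cluster binding-curve fits. To get these curves, designs transcribed by stalled E. coli RNA polymerase on Illumina sequencing-chip clusters were titrated with SNAP-549-labelled MS2 coat protein from 0.7 or 1.5 nM, doubling to 3 µM. Titrations were run without and then with constant ligand in 100 mM Tris-HCl pH 7.5, 80 mM KCl, 4 mM MgCl2, BSA, DTT, yeast tRNA and Tween-20, and green signal was normalised to red-channel RNA signal and control-cluster median Fmax.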

Where [1] appears, read: designed as: OFF switch for flavin mononucleotide, no ligand.
Setting [2] is: ligand present: flavin mononucleotide, designed as: OFF switch for flavin mononucleotide.
The mark [3] stands for this setting: designed as: ON switch for flavin mononucleotide, no ligand.
Where [4] appears, read: ligand present: flavin mononucleotide, designed as: ON switch for flavin mononucleotide.

As usually defined, the apparent Kd is a dissociation constant that holds for the conditions of the assay.

Take “GUCAGCUCGUGAGGAUAUACAACACUGCUUUGGCAGUGUAUUAAGAUCACAUGAGGAUCACCCAUGUAGAAGGCACGAGCUGAU”: the “apparent Kd” value under setting [1] was found to be 13.2 nM and the “apparent Kd” value under setting [2] amounted to 228 nM.

“CUGUUCUGUGUAGGAUAUGCAUAUUCCCAUUAUGCAGAAGGACAUGAGGAUCACCCAUGUAUGUUAUUAUCAUGUGUUACAUGC”: the “apparent Kd” value was found to be 37.6 nM under setting [1] and 146 nM under setting [2].

“GUUACAUGAGGAUCACCCAUGUAUGUGUGGGAGUAAGUGUCUUAGGAUAUCUAUUAUUUAAAUUAAGAGAAGGAAGAUUGUUGU”: the “apparent Kd” value runs as follows: under setting [3], 123 nM; under setting [4], 137 nM.

In the case of “UAUAUAAUUAAGAGCUGGAAUAAAACAUGAGGAUCACCCAUGUAGGAUAUCAGCACGAUAAGUGCUGAGAAGGACAACCAGCUC”, the “apparent Kd” value was found to be 15.8 nM under setting [1] and 16.9 nM under setting [2].

As for “CUUUAUCACUAUACAUGAGGAUCACCCAUGUUAUCAUCAUGAGAGGAUAUCGUAUUUGGAUUUUUCGAGAAGGCUCUUUUGUAU”, the “apparent Kd” value is, setting by setting: under setting [3], 108 nM; under setting [4], 77.1 nM.

Turning to “GUCAAGUGAGGAUAUGAUUGUACAACAGACUAGCAUCUGCAUCAGAAGGCACAUGAGGAUCACCCAUGUUUGUC”, the “apparent Kd” value by setting is: under setting [1], 17.5 nM; under setting [2], 17.7 nM.

With “GAAAUUCGGGCAGGAUAUGGGUGCCGUCAAGACAUGAGGAUCACCCAUGUCCCAUGCACGAGCGCUCAGAAGGGCUCAUUGCAG”, the “apparent Kd” value came to 20.8 nM under setting [3] and 22 nM under setting [4].

In the case of “CGCAAGUCAGGAUAUUCGACAGGUAAAUCAGUGGAUCAGUAGGAGAAGGGACAUGAGGAUCACCCAUGUAUGUA”, the “apparent Kd” value is, setting by setting: under setting [1], 49.7 nM; under setting [2], 29.6 nM.

“UUAUUUUUACAGAAGGUUUAAUAAUAUAUAUGAGAAGGAUAUGUAACAUGAGGAUCACCCAUGUUUCACCUAUAUGAGGAUCAU”: the “apparent Kd” value reads like this: under setting [1], 7.26 nM; under setting [2], 6.11 nM.

“UUUACAUGAGGAUCACCCAUGUCUUGCAAGAUGAGUUCUGGUGAGGAUAUACAUGAUAAAGAACUGUAGAAGGCACUGGGUACA”: the “apparent Kd” value runs as follows: under setting [3], 305 nM; under setting [4], 362 nM.

For “AAGAAGUUAGGAUAUGCAUGGCGGGACUUGCGUCGUGGCGUGCAGAAGGAACAUGAGGAUCACCCAUGUAAAGA”, the “apparent Kd” value by setting is: under setting [1], 29.1 nM; under setting [2], 18.3 nM.

For “UUAUGUCGCGUAGGAUAUCAUUAGAGUUGUAAUUUAAUUGUAAUUUCGAUAUGAGAAGGACGUACACAUGAGGAUCACCCAUGU”, the “apparent Kd” value under setting [1] stood at 17.2 nM and the “apparent Kd” value under setting [2] came out at 15.3 nM.

Consider “UGCUUCAUGUAAGGAUAUGCAGCCGUUUCGGCUGCAGAAGGUACUAUAAUACAUGAGGAUCACCCAUGUCUCUCGCAUUGCGAG”, for which the “apparent Kd” value is 240 nM under setting [3] and 95.6 nM under setting [4].

“UUUAUUUAGGCAGGAUAUACAUGUAUAUAUAAUUUUUUAUAUAUUAUUACAUGAGGAUCACCCAUGUAGAAGGGCCUUAUUAUA”: the “apparent Kd” value runs as follows: under setting [1], 41.9 nM; under setting [2], 54.7 nM.

Consider “UCUAUGUAGAUUCAUCAAUACAGUAAGGAUAUGAGAUACAUGAGGAUCACCCAUGUGCAUGUGGAUUAGAAGGUACAAUUAACU”, for which the “apparent Kd” value was found to be 293 nM under setting [1] and 188 nM under setting [2].

Take “AAAACAUGAGGAUCACCCAUGUAUAGAGCGGUUAAUAAAGGUGAGGAUAUACUAAAUUUUAUAUAGUAGAAGGCACUGGGUACU”: the “apparent Kd” value was determined as 26.7 nM under setting [3] and 30.5 nM under setting [4].

For “UUAUCUCAUGAGAAGGACAUGAGGAUCACCCAUGUAGGAUAUCAUGGGUCAGUGGAAUUGAAUCUUCGGAUUCAAUAACUCUAC”, the “apparent Kd” value was found to be 72.5 nM under setting [3] and 11.9 nM under setting [4].

In the case of “UGCAGACGAGGAUAUGAUCAAUAAUACAUGAGGAUCACCCAUGUAAUACUGAUCCAUGGAUCAGAAGGCGUCUGCA”, the “apparent Kd” value by setting is: under setting [1], 16.7 nM; under setting [2], 22.9 nM.

In the case of “UGGCUACAUGAGGAUCACCCAUGUCAGGAUAUGCCGUUGGAUUGCCUUCGUCGUUCGGGUAGAAGGGACUGCGU”, the “apparent Kd” value under setting [1] was 30.3 nM and the “apparent Kd” value under setting [2] was 27.5 nM.

For the sequence “GUGUAGGUAGGAUAUACAUGAGGAUCACCCAUGUGAAUAAGAUAGAAUAAGAUAAAGUGUAGAAGGGCUAGUGU”, the “apparent Kd” value runs as follows: under setting [1], 39.6 nM; under setting [2], 31.9 nM.

Regarding “UUUUUUUUAUGAGGAUAUAUUUUACAUACAAAACAUGAGGAUCACCCAUGUGUUGUCCCAUGUUUAUAGAAGGCAUUUUUUUUU”, the “apparent Kd” value worked out at 418 nM under setting [3] and 598 nM under setting [4].

Regarding “GCCAGGCAUGUAGGAUAUCCAUUGCGUCGCGAUGGAGAAGGGCAACACACAUGAGGAUCACCCAUGUGGUCACCCAUGUCGUGU”, the “apparent Kd” value came to 217 nM under setting [1] and 225 nM under setting [2].

Turning to “CGCUCAUUAUAUAAGGAAAGAAUCAGAAGGCGUUACAUGAGGAUCACCCAUGUUUUGUAUAGUAACGAGGAUAUGAUAUGAGCG”, the “apparent Kd” value is, setting by setting: under setting [1], 18.6 nM; under setting [2], 16 nM.

For “AGUUAUUCAGGAUAUGGUGUGUUAUACAUGAGGAUCACCCAUGUAGAUCCUGGUUAGGCCUCAGAAGGGAAUGUUA”, the “apparent Kd” value turned out to be 190 nM under setting [1] and 190 nM under setting [2].

For the sequence “UCUGCCGCCGUGAGGAUAUGCCCAAACAAACGCGGGCAGAAGGCACAUGAGGAUCACCCAUGUCCCGCGGUUUU”, the “apparent Kd” value worked out at 19.6 nM under setting [1] and 36.3 nM under setting [2].

Turning to “AUUAUUUCAUGAGGAUAUGGCACCUUAUUGGUGCCAGAAGGCAUGUCUAUUGACAUGAGGAUCACCCAUGUAUUAAAUUAUAUA”, the “apparent Kd” value reads like this: under setting [3], 621 nM; under setting [4], 45.3 nM.

Regarding “AUAGCAUACCGAGGAUAUUCAUAUAAUAAAUAAACAUGAGGAUCACCCAUGUGGCGAAAGCCUAGGGAGAAGGCGGAAUGCUAU”, the “apparent Kd” value runs as follows: under setting [3], 204 nM; under setting [4], 24.1 nM.

Turning to “GGUUACAAGUAAGGAUAUGUAUAUGAAACAUAUACAGAAGGUACAUGAGGAUCACCCAUGUUCUUGCAAAGCGAAUAUGUAACC”, the “apparent Kd” value is 15.1 nM under setting [1] and 18.6 nM under setting [2].

Take “CUGGAUGUCGAGGAUAUGCACCGGCUCGCUGACGCAGAAGGCGACACAUGAGGAUCACCCAUGUCGGUUCGCGA”: the “apparent Kd” value turned out to be 18.6 nM under setting [1] and 42 nM under setting [2].

“UGUUUUUAUGUAAGGAUAUGGGUUUGGUUGCGGGCUUAGAAGGUACAUGAGGAUCACCCAUGUAUUUUGUGCAU”: the “apparent Kd” value was 31.6 nM under setting [1] and 35.5 nM under setting [2].

In the case of “CGAGUACAUGAGGAUCACCCAUGUUAUGAAUUGUCAGGAUAUGGAUAUUGUUGACAUGCGCCAGAAGGGACUUCUG”, the “apparent Kd” value reads like this: under setting [3], 27.5 nM; under setting [4], 20.2 nM.

Turning to “UCCUUCUGUUGAGGAUAUGUAAGACAGCAGCUGCUAUGGCGGCACGCUGAUACAGAAGGCAACAUGAGGAUCACCCAUGUUCAA”, the “apparent Kd” value was 20.4 nM under setting [1] and 73 nM under setting [2].

Turning to “AAAAGACAUGAGGAUCACCCAUGUCAGGAUAUCUUCCGUAGGCCGAAUGGCUUCCGGUGGAGAAGGGACAUCGG”, the “apparent Kd” value under setting [1] stood at 50.7 nM and the “apparent Kd” value under setting [2] turned out to be 104 nM.

As for “CCGCCAUGAGGAUAUCCAUCUGGAUCAGACUAGAUCCUGAUGGAGAAGGGACAUGAGGAUCACCCAUGUUGCGG”, the “apparent Kd” value by setting is: under setting [1], 62.8 nM; under setting [2], 55.1 nM.

Regarding “AUUCACCGAGGAUAUACAUGAGGAUCACCCAUGUAAAAGAAACGGUGCCAUCGGUCGUGUAGAAGGUGGUGUUA”, the “apparent Kd” value under setting [1] came to 16.6 nM and the “apparent Kd” value under setting [2] was determined as 16.1 nM.

As to “AAAUCGGUAGAGGAUAUUGUACAGGAAACGGUGCGAGAAGGUUGCACAUGAGGAUCACCCAUGUUUAGUUGCGA”, the “apparent Kd” value under setting [1] is 34.9 nM and the “apparent Kd” value under setting [2] is 34 nM.

On to “GUAUGACAAAGUCAUACCGCUCUGACAUGAGGAUCACCCAUGUAGGAUAUAUUAAUCAAAGAUUAAUAGAAGGACAUGUUUCUU”, for which the “apparent Kd” value was 35.3 nM under setting [1] and 79.3 nM under setting [2].

“GCACGAUCCUCAGGAUAUCACUGAAACAUGAGGAUCACCCAUGUGCGCAGAUGAGAAGGGAGGACUCCGUCUGACUAAAUGUUA”: the “apparent Kd” value reads like this: under setting [3], 109 nM; under setting [4], 10.6 nM.

“CAGGUAGACUGAGGAUAUACACUAAACAGCUAGUCUAUCUAGCUGGUCACAUGAGGAUCACCCAUGUAGAAGGCAGUCUGCCUG”: the “apparent Kd” value is 17.8 nM under setting [1] and 35.9 nM under setting [2].

In the case of “UGUGUGUGUGUGAGGAUAUCGGGCCCGAAAGGGCCCGAGAAGGCACAUGAGGAUCACCCAUGUAAGCGCGCGCG”, the “apparent Kd” value worked out at 321 nM under setting [1] and 108 nM under setting [2].

Regarding “GCACUGGAUGUAGGAUAUCAGGACGAUAAGUCCUGAGAAGGACAUGAGGAUCACCCAUGUGUUAAAACCAGUGCAUAUAAUAUA”, the “apparent Kd” value under setting [1] stood at 13.8 nM and the “apparent Kd” value under setting [2] was found to be 20.6 nM.

“UGUCGGAGCACAGGAUAUUACAUGAGGAUCACCCAUGUAUGAACCAAUAGCUGGAAACAGCAAUGUAAGAAGGCUGCUCCGACA”: the “apparent Kd” value by setting is: under setting [1], 5.6 nM; under setting [2], 5.71 nM.

On to “GAGGAACAUGAGGAUCACCCAUGUGAGGAUAUGCAUAGCGAGGUAGUAGAAGUUGAAUGCAGAAGGUACACGGA”, for which the “apparent Kd” value worked out at 36 nM under setting [1] and 30.3 nM under setting [2].

As for “AAAGCUUCCGCCACAUGAGGAUCACCCAUGUCGUAACCGGGACAGGAUAUCCUCGAUGUAUUUGCGGAGAAGGGUCGCAGGUUA”, the “apparent Kd” value was determined as 77.1 nM under setting [3] and 147 nM under setting [4].

Regarding “GUAGCAUACCGAGGAUAUUCAUAUUACAUGAGGAUCACCCAUGUUAUAGGUCGAUUACGACCUUGGGAGAAGGCGGAAUGCUAC”, the “apparent Kd” value reads like this: under setting [3], 30.9 nM; under setting [4], 13.2 nM.

For the sequence “UAUAUAUAGUAAGGAUAUGUAUUAUUUUUAUAAACAGAAGGUACUGACAUGAGGAUCACCCAUGUUUUAGUGUGGGCAUGUAGA”, the “apparent Kd” value amounted to 49.1 nM under setting [1] and 70.4 nM under setting [2].

Turning to “AAUGGCAUAGAGAAGGCGCCGCAGCUCUUCCUCCCAUCCCAACGACAUGAGGAUCACCCAUGUAGCGAGGAUAUCUAUACCGUU”, the “apparent Kd” value under setting [1] turned out to be 6.91 nM and the “apparent Kd” value under setting [2] was found to be 14.1 nM.

For “CAUUUUGCCGAGGAUAUGGAGGAUGACACUCUACCAGAAGGUGGCACAUGAGGAUCACCCAUGUGGAGUUCGCG”, the “apparent Kd” value is 79.3 nM under setting [1] and 92.7 nM under setting [2].

Values taken from the EternaBench riboswitch data.
